Assay results: paper PMC7723568 (Annals of Translational Medicine, 2020)
“Also recorded” adds a separate entry of the source. Where no end group is shown, it is not given here.

Assays:
[1] = tested on: HEK-293 cells transfected with empty plasmids; assay: Immunofluorescence staining of HEK-293 cells transfected with empty plasmid; type: cell-based, human; settings: 5 µM rhodamine B-labeled peptide; GFP reporter
How it was run: (§1)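 HEK-293 cells were grown in DMEM with 10% FBS and transfected 48 h beforehand with a GFP-reporter CD44v3–v10 plasmid or an empty plasmid. Cells were fixed in 4% paraformaldehyde and blocked in 3% BSA. They were then stained with 5 µM rhodamine B-labelled peptide, with scrambled peptide as control. Nuclei were stained with DAPI, and cells were imaged by fluorescence microscopy at ×400.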

MKN-28 cells = assay: Immunofluorescence staining of MKN-28 cells; type: cell-based; settings: 5 µM FITC-labeled peptide, 37 °C, 10 min, co-stained with anti-CD44v6 antibody
How it was run: (§2)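 Gastric cancer cells were grown in RPMI 1640 with 10% FBS and seeded on coverslips overnight. They were fixed in 4% paraformaldehyde and blocked in 3% BSA. Cells were labelled with monoclonal anti-CD44v6 (1:500, 1 h) and a Cy3 secondary, then with 5 µM FITC-peptide at 37 °C for 10 min. Nuclei were stained with DAPI; imaging was by fluorescence microscopy at ×400.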

SGC-7901 cells = assay: Immunofluorescence staining of SGC-7901 cells; type: cell-based; settings: 5 µM FITC-labeled peptide, 37 °C, 10 min, co-stained with anti-CD44v6 antibody
How it was run: as §2

MKN-45 cells = assay: Immunofluorescence staining of MKN-45 cells; type: cell-based; settings: 5 µM FITC-labeled peptide, 37 °C, 10 min, co-stained with anti-CD44v6 antibody
How it was run: as §2

[2] = tested on: CD44v3–v10 over expressed HEK-293 cells; assay: Immunofluorescence staining of CD44v3–v10 over expressed HEK-293 cells; type: cell-based, human; settings: 5 µM rhodamine B-labeled peptide; GFP reporter
How it was run: as §1

[3] = tested on: excised tumor and organs (liver, stomach, kidney, lung, heart) of SGC-7901 xenograft mice; assay: Biodistribution: fluorescence imaging of excised tumor and organs; type: in vivo, BALB/c-nu/nu mice; settings: FITC labeled, 1 µg/g, i.v., 3 h after injection
[4] = tested on: CD44v3–v10 over expressed HEK-293 cells; type: binding, human; settings: in words; 1×10^10 pfu/well, 37 °C, 1 h
How it was run: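 HEK-293 cells were transfected with a CD44v3–v10 plasmid or an empty plasmid, and assayed 48 h later. Candidate or unrelated phages (1×10^10 pfu/well) were bound for 1 h at 37 °C, then washed six times. Detection used goat anti-M13 (1:200), HRP secondary (1:5,000) and TMB, read at OD450. Selectivity = (ODpv – ODbv)/(ODpc – ODbc), with backgrounds from cells without phage. Triplicate, mean ± SD.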

CD44v3–v10 protein = CD44v3–v10 protein (Homo sapiens, UniProt P16070); assay: Binding affinity to CD44v3–v10 protein
How it was run: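 Biotin-labelled peptide at a range of concentrations was incubated with immobilised recombinant CD44v3–v10 protein, with BSA as the comparison surface. Bound peptide was read as OD values, as in the competitive ELISA. Kd came from fitted binding curves and Scatchard plots. A scrambled peptide was the control. Each point was measured three times, mean ± SD.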

[5] = tested on: SGC-7901 subcutaneous GC xenograft; assay: In vivo fluorescence imaging of SGC-7901 xenograft models; design: species or system BALB/c-nu/nu mice; settings: FITC labeled, 1 µg/g body weight, tail vein
How it was run: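 Male BALB/c nude mice (4–5 weeks, 20–25 g) received 5×10^6 SGC-7901 cells subcutaneously in the axilla, and tumours grew about 3 weeks to 1 cm3. Mice were randomised to two groups of ten. Each group received FITC-peptide probe or FITC-scrambled peptide, 1 µg/g via the tail vein. Under isoflurane, five mice per group were imaged every half hour until the probe was excreted. Signal was expressed as (p/sec/cm2/sr)/(µW/cm2), mean ± SE.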

[6] = tested on: Recombinant CD44v3–v10 protein; assay: Competitive inhibition ELISA on recombinant CD44v3–v10 protein; type: binding, human; settings: in words; CD44v3–v10 protein 1 µg/well; various peptide concentrations; n = 3
How it was run: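 Plates were coated with recombinant CD44v3–v10 protein (1 µg/well) and preincubated with candidate or control peptide at various concentrations. Candidate phage binding was then read by phage ELISA: goat anti-M13 (1:200), HRP secondary (1:5,000), TMB, OD450. Inhibition = 100% – 100%×(ODt – ODb)/(ODi – ODb), where ODb is wells lacking anti-M13 antibody.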

CD44v3–v10 protein, sequence (P16070 21-699 isoform P16070-4 limits assumed): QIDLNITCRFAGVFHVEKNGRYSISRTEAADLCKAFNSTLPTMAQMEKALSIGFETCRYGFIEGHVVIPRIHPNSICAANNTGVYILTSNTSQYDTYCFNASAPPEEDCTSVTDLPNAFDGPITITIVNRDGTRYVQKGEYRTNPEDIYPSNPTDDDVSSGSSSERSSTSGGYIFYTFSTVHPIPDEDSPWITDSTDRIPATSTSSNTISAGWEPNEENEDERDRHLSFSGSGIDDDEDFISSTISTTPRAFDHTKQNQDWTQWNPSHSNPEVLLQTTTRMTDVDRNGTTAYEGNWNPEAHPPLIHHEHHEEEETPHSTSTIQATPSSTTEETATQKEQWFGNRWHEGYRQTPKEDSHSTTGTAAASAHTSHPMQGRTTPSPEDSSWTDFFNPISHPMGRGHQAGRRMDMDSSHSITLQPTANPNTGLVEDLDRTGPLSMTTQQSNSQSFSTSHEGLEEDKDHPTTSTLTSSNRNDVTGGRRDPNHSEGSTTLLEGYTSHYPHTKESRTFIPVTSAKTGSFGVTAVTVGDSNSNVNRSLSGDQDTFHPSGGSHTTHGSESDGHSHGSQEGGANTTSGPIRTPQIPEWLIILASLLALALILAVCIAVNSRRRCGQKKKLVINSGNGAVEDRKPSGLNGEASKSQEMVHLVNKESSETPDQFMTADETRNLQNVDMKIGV

With EHDNTGMLYSVD [control peptide] the “Fluorescent staining of HEK-293 transfected with empty plasmid” value [1] was “only background staining”, the “Fluorescent staining of MKN-28” value (MKN-28 cells) was “only background staining” and the “Fluorescent staining of SGC-7901” value (SGC-7901 cells) was “only background staining”. For the same sequence, the “Fluorescent staining of MKN-45” value (MKN-45 cells) was “only background staining”, the “Fluorescent staining of CD44v3–v10 over expressed HEK-293” value [2] was “only background staining” and the “Distribution in liver and kidney” value [3] was “distributed in liver and kidney”. For the same sequence, the “Strong fluorescence on excised tumor tissue (mice positive/total)” value ([3]; five mice per group) was “not control group”.

In the case of ELTVMGYYPGMS [C3], the “Binding activity / affinity / selectivity ranking in phage ELISA” value [4] is reported as “highest binding activity and frequency; also recorded: second highest selectivity; also recorded: highest affinity”.

In the case of ELTVMGYYPGMS [ELT, ELTVMGYYPGMS], the Kd (CD44v3–v10 protein) is reported as 611 nM, the “Elimination (fluorescence signal four hours after injection)” value ([5]; 4 h) is reported as “nearly undetectable” and the “Time of top fluorescent intensity in tumor” value ([5]; n = 5) is reported as 3 h. For the same sequence, the “Distribution in liver and kidney” value [3] was “distributed in liver and kidney”.

For THMPSDPGMNLL, the “Inhibition of candidate phage binding by displayed peptide” value [6] was “dose-dependent manner”.

For THMPSDPGMNLL [C1], the “Binding activity / affinity / selectivity ranking in phage ELISA” value [4] was “highest binding activity and frequency; also recorded: considerable affinity”.
